Assay results as given in ChEMBL document CHEMBL4342526, “Exploration of the Structural Space in 4(3H)-Quinazolinone Antibacterials” (J Med Chem, 2020).
Values after ≈ are worked out from the molar mass of the structure shown. Active and inactive are the calls of the source. The rule behind the calls is not given here.

Experiments:
Staphylococcus aureus [1] = assay: Antibacterial activity against Staphylococcus aureus ATCC 29213 measured after 16 to 20 hrs by microdilution method; assay type: functional
Outline: (§1)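 CLSI broth microdilution: two-fold serial dilutions in triplicate in cation-adjusted Mueller–Hinton broth with 2% NaCl, inoculum 5 × 10^5 CFU/mL, incubated at 37 °C for 16–20 h. MIC is the lowest concentration preventing visible growth.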

[2] = Selectivity index, ratio of IC50 for human HeLa cells to MIC for clindamycin/erythromycin/spectinomycin-resistant mec-positive Staphylococcus aureus NRS70; assay type: toxicity
Outline: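 HeLa cytotoxicity by XTT assay in triplicate, IC50 by nonlinear regression; ratio IC50 over broth microdilution MIC against NRS70.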

Staphylococcus aureus [3] = assay: Antibacterial activity against multi-drug resistant mec-positive Staphylococcus aureus USA300 measured after 16 to 20 hrs by microdilution method; assay type: functional
Outline: (§2)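 CLSI broth microdilution; two-fold serial compound dilutions in triplicate in cation-adjusted Mueller–Hinton broth with 2% NaCl, inoculum 5 × 10^5 CFU/mL; 37 °C for 16–20 h; MIC = lowest concentration with no visible growth.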

Staphylococcus aureus [4] = assay: Antibacterial activity against multi-drug resistant mecA-positive Staphylococcus aureus NRS119 measured after 16 to 20 hrs by microdilution method; assay type: functional; outline: as §2
HeLa = assay: Cytotoxicity against human HeLa cells assessed as reduction in cell viability measured after 16 hrs by XTT assay; assay type: cell-based
Outline: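 HeLa cells (ATCC CCL-2), run in triplicate. Viability was read by XTT, and IC50 was obtained by nonlinear regression.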

Staphylococcus aureus [5] = assay: Antibacterial activity against multi-drug resistant mecA-positive Staphylococcus aureus ATCC 27660 measured after 16 to 20 hrs by microdilution method; assay type: functional; outline: as §2
[6] = Protein binding in human plasma at 10 uM measured after 6 hrs UV-UPLC based rapid equilibrium dialysis method; assay type: ADME, cell-free
Outline: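 Rapid equilibrium dialysis: human plasma was cleared by centrifugation and spiked from a 1 mM DMSO stock to a final 10 μM, against 0.1 M PBS pH 7.4. Dialysis ran 6 h at 37 °C with orbital shaking. Buffer (free) and plasma (total) aliquots were mixed with internal standard in acetonitrile and measured by UPLC-UV at 285 nm. B% = (Cp−Cf)/Cp×100.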

Staphylococcus aureus [7] = assay: Antibacterial activity against clindamycin/erythromycin/spectinomycin-resistant mec-positive Staphylococcus aureus NRS70 measured after 16 to 20 hrs by microdilution method; assay type: functional; outline: as §2
Staphylococcus aureus [8] = assay: Antibacterial activity against Staphylococcus aureus ATCC 29213 measured after 16 to 20 hrs in presence of bovine serum albumin by microdilution method; assay type: functional
Outline: (§3)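 S. aureus ATCC29213 MIC was run by CLSI microdilution in cation-adjusted Mueller–Hinton broth plus 2% NaCl, with and without 0.5% bovine serum albumin. Compounds were two-fold serially diluted in triplicate, inoculum was 5 × 10^5 CFU/mL, and plates were incubated at 37 °C for 16–20 h. The endpoint was the lowest concentration with no visible growth.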

Staphylococcus aureus [9] = assay: Selectivity ratio of MIC for Staphylococcus aureus ATCC 29213 in presence of bovine serum albumin to MIC for Staphylococcus aureus ATCC 29213 in absence of bovine serum albumin; assay type: functional; outline: as §3
[10] = Solubility of the compound in water; assay type: physicochemical; details: buffer
[11] = Elimination half life in ICR mouse at 10 mg/kg, iv by UV-UPLC analysis; assay type: ADME, organism-based; details: ICR, in vivo, read-out: beta t1/2
Outline: (§4)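 Female ICR mice, 6–8 weeks old, 20–25 g. Each received 50 μL by tail-vein injection (5 or 10 mg/kg) of a filter-sterilized 2 or 4 mg/mL solution in 20% DMSO/10% Tween-80/70% water. Terminal blood was collected and plasma harvested by centrifugation. Plasma was precipitated with acetonitrile containing internal standard, and the supernatant was analyzed by C18 UPLC with UV detection at 285 nm.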

[12] = Volume of distribution in ICR mouse at 10 mg/kg, iv by UV-UPLC analysis; assay type: ADME, organism-based; details: in vivo; outline: as §4
[13] = Elimination half life in ICR mouse at 10 mg/kg, po administered via gavage by UV-UPLC analysis; assay type: ADME, organism-based; details: in vivo, read-out: beta t1/2 (converted)
Streptococcus pneumoniae = assay: Antibacterial activity against Streptococcus pneumoniae ATCC 49619 measured after 16 to 20 hrs by microdilution method; assay type: functional; outline: as §1
[14] = target: T1, MecA (Staphylococcus aureus) (UniProt Q7DHH4); assay: (§5) Binding affinity to PBP2a in clindamycin/erythromycin/spectinomycin-resistant mec-positive Staphylococcus aureus NRS70 assessed potentiation of piperacillin and tazobactam-induced bactericidal activity by measuring log reduction in bacterial count at 0.5 times MIC measured after 12 hrs by time-kill assay
T1 sequence (whole entry): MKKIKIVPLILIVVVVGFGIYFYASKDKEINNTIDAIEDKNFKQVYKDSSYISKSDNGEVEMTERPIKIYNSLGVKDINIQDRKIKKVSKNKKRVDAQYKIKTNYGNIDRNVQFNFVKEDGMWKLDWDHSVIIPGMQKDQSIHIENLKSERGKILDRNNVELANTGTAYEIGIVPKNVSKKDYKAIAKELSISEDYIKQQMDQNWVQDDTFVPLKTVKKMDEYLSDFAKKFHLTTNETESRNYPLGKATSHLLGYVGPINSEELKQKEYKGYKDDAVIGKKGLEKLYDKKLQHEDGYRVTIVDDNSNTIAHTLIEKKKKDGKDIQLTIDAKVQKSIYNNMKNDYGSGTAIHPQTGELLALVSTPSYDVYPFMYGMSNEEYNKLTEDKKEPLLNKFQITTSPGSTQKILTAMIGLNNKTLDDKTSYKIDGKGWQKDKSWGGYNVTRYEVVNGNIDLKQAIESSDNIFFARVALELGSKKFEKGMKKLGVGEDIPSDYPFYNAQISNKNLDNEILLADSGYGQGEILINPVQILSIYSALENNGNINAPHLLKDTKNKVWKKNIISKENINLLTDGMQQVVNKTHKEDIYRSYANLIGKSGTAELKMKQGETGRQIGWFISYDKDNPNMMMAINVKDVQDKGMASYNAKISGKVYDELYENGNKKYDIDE

Clostridioides difficile = assay: Antibacterial activity against Clostridium difficile ATCC 43255 measured after 16 to 20 hrs by microdilution method; assay type: functional
Bacillus cereus = assay: Antibacterial activity against Bacillus cereus ATCC 13061 measured after 16 to 20 hrs by microdilution method; assay type: functional; outline: as §1
Bacillus licheniformis = assay: Antibacterial activity against Bacillus licheniformis ATCC 12759 measured after 16 to 20 hrs by microdilution method; assay type: functional; outline: as §1
Staphylococcus aureus [15] = assay: Bactericidal activity against methicillin resistant Staphylococcus aureus NRS70 infected in ICR mouse model of neutropenic thigh infection assessed as log reduction in bacterial count in thigh at 20 mg/kg, sc administered at 8 hrs interval for 3 times starting from 1 hr post infection and measured 24 hrs post infection; assay type: functional
Outline: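 Female ICR mice (6–8 weeks, 20–25 g) made neutropenic with cyclophosphamide 200 mg/kg ip at 4 and 1 days pre-infection; 0.1 mL NRS70 at 1 × 10^6 CFU/mL in brain heart infusion injected into right thigh; drug in 10% DMSO/90% water sc every 8 h ×3 from 1 h post-infection; thigh CFU counted at 24 h; n = 8/group; mean ± SEM, one-way ANOVA with Tukey test.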

[16] = target: T1, MecA (Staphylococcus aureus); assay: as §5, with “measuring” for “measuring log”, “24” for “12”
[17] = system: Staphylococcus epidermidis; assay: Antibacterial activity against Staphylococcus epidermidis ATCC 35547 measured after 16 to 20 hrs by microdilution method; assay type: functional; outline: as §2
Enterococcus faecalis = assay: Antibacterial activity against Enterococcus faecalis ATCC 29212 measured after 16 to 20 hrs by microdilution method; assay type: functional; outline: as §1
Staphylococcus aureus [18] = assay: Bacteriostatic activity against clindamycin/erythromycin/spectinomycin-resistant mec-positive Staphylococcus aureus NRS70 assessed as log reduction in bacterial count at 0.5 to 16 times MIC by time-kill assay; assay type: functional
Enterococcus faecium = assay: Antibacterial activity against Enterococcus faecium NCTC 7171 measured after 16 to 20 hrs by microdilution method; assay type: functional; outline: as §1
[19] = Clearance in ICR mouse at 5 mg/kg, iv by UV-UPLC analysis relative to hepatic blood flow; assay type: ADME, organism-based; details: in vivo; outline: as §4
[20] = AUC (0 to last) in ICR mouse at 5 mg/kg, iv by UV-UPLC analysis; assay type: ADME, organism-based; design: dose 5 mg/kg, route intravenous, time 0 - last; details: in vivo; outline: as §4
[21] = Clearance in ICR mouse at 5 mg/kg, iv by UV-UPLC analysis; assay type: ADME, organism-based; details: in vivo; outline: as §4

Row | Structure (SMILES) | MIC (Staphylococcus aureus [1]) | selectivity ratio [2] | MIC (Staphylococcus aureus [3]) | MIC (Staphylococcus aureus [4]) | IC50 (HeLa) | MIC (Staphylococcus aureus [5]) | PPB [6] | MIC (Staphylococcus aureus [7]) | MIC (Staphylococcus aureus [8]) | also measured
1 | O=C(O)c1cccc(-n2c(/C=C/c3ccc(Cl)cc3)nc3ccccc3c2=O)c1 | 0.25 µg/mL (≈ 0.621 µM) | 200 | 0.125 µg/mL (≈ 0.31 µM) | 0.125 µg/mL (≈ 0.31 µM) | 50 µg/mL (≈ 124 µM) | 0.25 µg/mL (≈ 0.621 µM) | > 99.9% | 0.25 µg/mL (≈ 0.621 µM) | 1 µg/mL | selectivity ratio (Staphylococcus aureus [9]): <=4
2 | Cc1ccc(C(=O)O)cc1-n1c(/C=C/c2ccc(C#N)cc2)nc2ccccc2c1=O | 2 µg/mL (≈ 4.91 µM) | 15 | 1 µg/mL (≈ 2.45 µM) | 4 µg/mL (≈ 9.82 µM) | 60 µg/mL (≈ 147 µM) | 4 µg/mL (≈ 9.82 µM) | > 99.9% | 4 µg/mL (≈ 9.82 µM) | 16 µg/mL | 
3 | N#Cc1ccc(/C=C/c2nc3ccccc3c(=O)n2-c2ccc[n+]([O-])c2)cc1 | 2 µg/mL (≈ 5.46 µM) | > 128 | 1 µg/mL (≈ 2.73 µM) | 4 µg/mL (≈ 10.9 µM) | > 128 µg/mL | 2 µg/mL (≈ 5.46 µM) | 67.9% | 1 µg/mL (≈ 2.73 µM) | 32 µg/mL | solubility [10]: Insoluble
4 | N#Cc1ccc(/C=C/c2nc3ccccc3c(=O)n2-c2cccc(C(=O)O)c2)cc1 | 2 µg/mL (≈ 5.08 µM) |  | 0.5 µg/mL (≈ 1.27 µM) | 1 µg/mL (≈ 2.54 µM) | 173 µg/mL (≈ 440 µM) | 2 µg/mL (≈ 5.08 µM) |  | 2 µg/mL (≈ 5.08 µM) | 8 µg/mL | half-life [11]: > 1200 min; Vd [12]: 0.3 L/kg; half-life [13]: > 1200 min; MIC (Streptococcus pneumoniae): 16 µg/mL (≈ 40.7 µM); log(activity) [14]: > 3; MIC (Clostridioides difficile): 128 µg/mL (≈ 325 µM); MIC (Bacillus cereus): > 128 µg/mL; MIC (Bacillus licheniformis): > 128 µg/mL; log(activity) (Staphylococcus aureus [15]): 0.67; Activity [16]: inactive; MIC [17]: 1 µg/mL (≈ 2.54 µM); selectivity ratio (Staphylococcus aureus [9]): <=4; MIC (Enterococcus faecalis): > 128 µg/mL; log(activity) (Staphylococcus aureus [18]): <3
5 | N#Cc1ccc(/C=C/c2nc3ccccc3c(=O)n2-c2cccc(NC(=O)CCc3cnc[nH]3)c2)cc1 | 8 µg/mL (≈ 16.4 µM) |  |  |  |  |  |  |  |  | MIC (Enterococcus faecium): 16 µg/mL (≈ 32.9 µM)
6 | N#Cc1ccc(/C=C/c2nc3ccccc3c(=O)n2-c2cccc(C(=O)O)c2)s1 | 4 µg/mL (≈ 10 µM) | 28 | 4 µg/mL (≈ 10 µM) | 4 µg/mL (≈ 10 µM) | 110 µg/mL (≈ 275 µM) | 4 µg/mL (≈ 10 µM) | 99.2% | 4 µg/mL (≈ 10 µM) | 32 µg/mL | 
7 | O=C(O)c1cccc(-n2c(/C=C/c3cc(Cl)cs3)nc3ccccc3c2=O)c1 | 4 µg/mL (≈ 9.78 µM) | 70 | 4 µg/mL (≈ 9.78 µM) | 1 µg/mL (≈ 2.45 µM) | 140 µg/mL (≈ 342 µM) | 2 µg/mL (≈ 4.89 µM) | > 99.9% | 2 µg/mL (≈ 4.89 µM) | 32 µg/mL | 
8 | C#Cc1ccc(/C=C/c2nc3ccccc3c(=O)n2-c2cccc(S(N)(=O)=O)c2)cc1 |  | 1020 |  | 0.06 µg/mL (≈ 0.14 µM) | 61 µg/mL (≈ 143 µM) |  | 98.2% |  | 0.5 µg/mL | CL [19]: > 10%; AUC(0-t) [20]: 2970 ng·h/mL; clearance [21]: 28.2 mL/min/kg
